Data on 11 molecules can be found in ChEMBL document CHEMBL1138136, “Aplysamine-1 and related analogs as histamine H3 receptor antagonists” (Bioorg Med Chem Lett, 2006).

Assay [1] addresses Histamine H3 receptor (Rattus norvegicus, UniProt Q9QYN8). The assay is described as follows: Displacement of N-[3H]methylhistamine from rat histamine H3 receptor in rat cortical hemispheres.
Assay [2] has as its target T1, Histamine H3 receptor (Homo sapiens, UniProt Q9Y5N1). The assay is described as follows: Displacement of N-[3H]methylhistamine from human histamine H3 receptor expressed in SK-N-MC cells. The format is cell-based.
Assay [3] deals with T1, Histamine H3 receptor. The assay is described as follows: Activity against human histamine H3 receptor by histamine induced inhibition of forskolin stimulated cAMP accumulation in SK-N-MC cells. In kind it is functional, cell-based. The settings on record: read-out: pA2 (converted). The essentials:
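SK-N-MC cells overexpressing human H3 receptor; antagonist-induced rightward shifts of histamine dose–response curves for inhibition of forskolin-stimulated cAMP accumulation measured. pA2 obtained by Schild regression analysis.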
For orientation: Changes in cAMP serve as a functional read-out for many G protein-coupled receptors.

T1 sequence (Q9Y5N1 whole entry): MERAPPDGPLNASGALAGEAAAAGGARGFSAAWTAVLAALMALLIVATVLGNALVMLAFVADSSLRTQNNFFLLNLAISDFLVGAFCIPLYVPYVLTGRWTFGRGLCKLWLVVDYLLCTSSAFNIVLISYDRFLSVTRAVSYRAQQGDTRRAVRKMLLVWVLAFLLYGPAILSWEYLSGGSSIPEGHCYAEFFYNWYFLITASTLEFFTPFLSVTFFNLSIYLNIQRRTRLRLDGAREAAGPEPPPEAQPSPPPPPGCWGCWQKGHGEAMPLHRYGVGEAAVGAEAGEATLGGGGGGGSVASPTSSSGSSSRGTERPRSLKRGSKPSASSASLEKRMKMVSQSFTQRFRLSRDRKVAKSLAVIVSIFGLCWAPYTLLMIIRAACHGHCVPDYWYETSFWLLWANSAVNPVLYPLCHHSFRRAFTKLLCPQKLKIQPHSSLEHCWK
Histamine H3 receptor (Rattus norvegicus, UniProt Q9QYN8), sequence (Q9QYN8 whole entry): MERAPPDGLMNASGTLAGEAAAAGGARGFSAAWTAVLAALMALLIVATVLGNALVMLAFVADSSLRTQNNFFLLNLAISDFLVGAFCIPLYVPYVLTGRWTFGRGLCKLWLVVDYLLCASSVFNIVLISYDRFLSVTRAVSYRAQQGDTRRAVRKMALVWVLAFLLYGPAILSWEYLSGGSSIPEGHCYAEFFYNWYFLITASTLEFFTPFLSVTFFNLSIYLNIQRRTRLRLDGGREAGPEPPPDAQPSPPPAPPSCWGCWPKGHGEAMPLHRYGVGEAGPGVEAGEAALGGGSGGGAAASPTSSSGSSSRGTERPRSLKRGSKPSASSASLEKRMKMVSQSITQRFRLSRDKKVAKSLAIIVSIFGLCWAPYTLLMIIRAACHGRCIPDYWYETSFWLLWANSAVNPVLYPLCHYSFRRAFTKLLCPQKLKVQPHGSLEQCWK

For `c1cc(OCCCN2CCCCC2)ccc1CN1CCCCC1` [JNJ-5207852], the Ki (as a rule, a dissociation constant, usually derived from enzyme kinetics or from competition with a known ligand) at Histamine H3 receptor [1] worked out at 1 nM.
In the case of `CN(C)CCCOc1c(Br)cc(CN(C)C)cc1Br`, the Ki on Histamine H3 receptor [2] came out at 36 nM; at Histamine H3 receptor [1], 319 nM.
For `CN(C)CCOc1ccc(CCN(C)C)cc1` the same measures were 40 nM and 345 nM.
Turning to `Brc1cc(CN2CCCCC2)cc(Br)c1OCCCN1CCCCC1`, the results for the Ki at Histamine H3 receptor [2] and at Histamine H3 receptor [1] were 8 nM and 57 nM, respectively. The Kb on Histamine H3 receptor [3] is 7.24 nM.
Regarding `CN(C)CCCOc1c(Br)cc(CCN(C)C)cc1Br` [APLYSAMINE], at Histamine H3 receptor [1], the Ki came to 249 nM.
Molecule `CCCCN(CCCC)CCCOc1ccc(-c2cn3c(C)cccc3n2)cc1` gave a Ki on Histamine H3 receptor [2] of 4000 nM.
Take `CN(C)CCCOc1ccc(CN2CCCCC2)cc1`: the Ki is 3 nM at Histamine H3 receptor [2] and 45 nM at Histamine H3 receptor [1]. The Kb at Histamine H3 receptor [3] is 9.33 nM.
The like results for `CN(C)CCCOc1ccc(CCN(C)C)cc1` were, in that order, 6 nM, 89 nM and 17 nM.
Consider `CN(C)CCCOc1ccc(CN(C)C)cc1`, for which the Ki on Histamine H3 receptor [2] worked out at 18 nM; at Histamine H3 receptor [1] it was 255 nM.
The like results for `CN(C)CCc1ccc(OCCN2CCCCC2)cc1` were, in that order, 14 nM and 50 nM.
`CN(C)CCc1ccc(OCCCN2CCCCC2)cc1`: the Ki came to 0.5 nM at Histamine H3 receptor [2] and 5 nM at Histamine H3 receptor [1]. Further, at Histamine H3 receptor [3], the Kb was 0.501 nM.
